Results as given in ChEMBL document CHEMBL3808276, “Identification of Adenine and Benzimidazole Nucleosides as Potent Human Concentrative Nucleoside Transporter 2 Inhibitors: Potential Treatment for Hyperuricemia and Gout” (J Med Chem, 2016).
≈ marks a conversion by molar mass, not a printed value. Calls of active or inactive are those of the source. The rule behind the calls is not given here.

biological target: T1, Sodium/nucleoside cotransporter 2 (Homo sapiens, UniProt O43868); assay: Inhibition of human CNT2 expressed in African green monkey COS7 cells assessed as reduction of [14C]-inosine uptake by liquid scintillation counting analysis; assay type: cell-based, COS-7; conditions: not given
T1 sequence (O43868 whole entry): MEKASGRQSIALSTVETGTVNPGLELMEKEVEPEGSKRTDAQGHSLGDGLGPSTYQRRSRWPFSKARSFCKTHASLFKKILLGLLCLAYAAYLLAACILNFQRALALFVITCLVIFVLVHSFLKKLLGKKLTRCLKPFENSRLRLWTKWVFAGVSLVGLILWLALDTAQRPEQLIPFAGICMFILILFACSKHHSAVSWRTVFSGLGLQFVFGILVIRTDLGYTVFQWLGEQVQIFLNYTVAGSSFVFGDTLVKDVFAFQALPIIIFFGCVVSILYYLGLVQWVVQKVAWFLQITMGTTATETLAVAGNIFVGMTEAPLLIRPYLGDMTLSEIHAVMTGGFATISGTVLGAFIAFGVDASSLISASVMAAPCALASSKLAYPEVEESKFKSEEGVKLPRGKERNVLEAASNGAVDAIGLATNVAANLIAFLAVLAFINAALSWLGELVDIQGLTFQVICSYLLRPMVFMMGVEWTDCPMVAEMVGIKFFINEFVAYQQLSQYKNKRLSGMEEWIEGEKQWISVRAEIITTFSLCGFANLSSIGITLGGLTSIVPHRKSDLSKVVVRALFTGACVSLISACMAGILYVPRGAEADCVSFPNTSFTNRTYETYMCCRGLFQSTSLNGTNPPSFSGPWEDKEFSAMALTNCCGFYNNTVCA
How it was run: (§1)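 COS-7 cells transiently transfected with hCNT2 in pCI-neo, assayed after 2 days. Pretreated in Na+-free choline buffer, 37 °C, 2×10 min. Uptake of 10 µM [14C]inosine for 30 min at 37 °C with 10 µM NBMPR, ±Na+, pH 7.4. Na+-dependent uptake set as 100%; lysate counted by scintillation. IC50 by nonlinear regression, ≥3 experiments; top concentration 100 µM.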

Row | Compound | IC50 [nM]
1 | O=c1[nH]cnc2c1nc(NCc1ccc(-c3ccccc3)c(OCCCCO)c1)n2[C@@H]1O[C@H](CO)[C@@H](O)[C@H]1O | 20100
2 | Nc1ncnc2c1nc(NCc1ccc(-c3ccccc3)cc1O)n2[C@@H]1O[C@H](CO)[C@@H](O)[C@H]1O | 1300
3 | CC(C)Oc1cc(CNc2nc3c(N)ncnc3n2[C@@H]2O[C@H](CO)[C@@H](O)[C@H]2O)ccc1-c1ccccc1 | 10400
4 | CCCOc1cc(CNc2nc3c(N)ncnc3n2[C@@H]2O[C@H](CO)[C@@H](O)[C@H]2O)ccc1-c1ccccc1 | 5200
5 | Nc1ncnc2c1nc(NCc1ccc(-c3ccccc3)c(O)c1)n2[C@@H]1O[C@H](CO)[C@@H](O)[C@H]1O | 1200
6 | Nc1ncnc2c1nc(NCc1ccc(-c3ccccc3)c(OCCO)c1)n2[C@@H]1O[C@H](CO)[C@@H](O)[C@H]1O | 3100
7 | COC(=O)COc1cc(CNc2nc3c(N)ncnc3n2[C@@H]2O[C@H](CO)[C@@H](O)[C@H]2O)ccc1-c1ccccc1 | 3300
8 | Nc1ncnc2c1nc(NCc1ccc(-c3ccncc3)cc1)n2[C@@H]1O[C@H](CO)[C@@H](O)[C@H]1O | 2700
9 | COc1cc(-c2ccccc2)ccc1CNc1nc2c(N)ncnc2n1[C@@H]1O[C@H](CO)[C@@H](O)[C@H]1O | 1100
10 | Nc1ncnc2c1nc(NCc1ccc(-c3ccccn3)cc1)n2[C@@H]1O[C@H](CO)[C@@H](O)[C@H]1O | 1500
11 | Nc1ncnc2c1nc(NCc1ccc(-c3cccnc3)cc1)n2[C@@H]1O[C@H](CO)[C@@H](O)[C@H]1O | 1000
12 | Nc1ncnc2c1nc(NCc1ccc(-c3ccccc3)c(OCCCCCO)c1)n2[C@@H]1O[C@H](CO)[C@@H](O)[C@H]1O | 1600
13 | CCOc1cc(CNc2nc3c(N)ncnc3n2[C@@H]2O[C@H](CO)[C@@H](O)[C@H]2O)ccc1-c1ccccc1 | 2300
14 | Nc1ncnc2c1nc(NCc1ccc(-c3ccccc3)c(OCCCO)c1)n2[C@@H]1O[C@H](CO)[C@@H](O)[C@H]1O | 1100
15 | COc1cc(CNc2nc3c(N)ncnc3n2[C@@H]2O[C@H](CO)[C@@H](O)[C@H]2O)ccc1-c1ccccc1 | 1300
16 | CC(C)Oc1cc(-c2ccccc2)ccc1CNc1nc2c(N)ncnc2n1[C@@H]1O[C@H](CO)[C@@H](O)[C@H]1O | 9300
17 | CCOc1cc(-c2ccccc2)ccc1CNc1nc2c(N)ncnc2n1[C@@H]1O[C@H](CO)[C@@H](O)[C@H]1O | 5400
18 | NC(=O)COc1cc(CNc2nc3c(N)ncnc3n2[C@@H]2O[C@H](CO)[C@@H](O)[C@H]2O)ccc1-c1ccccc1 | 5500

biological target: T2, Sodium/nucleoside cotransporter 2 (Homo sapiens) (UniProt O43868); assay: Inhibition of human CNT2 expressed in African green monkey COS7 cells assessed as reduction of [14C]-inosine uptake at 100 uM by liquid scintillation counting analysis; assay type: cell-based; conditions: COS-7; how it was run: as §1
T2 sequence (whole entry): T1 sequence (O43868 whole entry)

Row | Compound | inhibition
19 | CCCOc1cc(-c2ccccc2)ccc1CNc1nc2c(N)ncnc2n1[C@@H]1O[C@H](CO)[C@@H](O)[C@H]1O | inactive

biological target: T3, Sodium/nucleoside cotransporter 2 (Rattus norvegicus) (UniProt Q62773); assay: Inhibition of rat CNT2 expressed in African green monkey COS7 cells assessed as reduction of [14C]-inosine uptake at 100 uM by liquid scintillation counting analysis; assay type: cell-based; conditions: COS-7
T3 sequence (whole entry): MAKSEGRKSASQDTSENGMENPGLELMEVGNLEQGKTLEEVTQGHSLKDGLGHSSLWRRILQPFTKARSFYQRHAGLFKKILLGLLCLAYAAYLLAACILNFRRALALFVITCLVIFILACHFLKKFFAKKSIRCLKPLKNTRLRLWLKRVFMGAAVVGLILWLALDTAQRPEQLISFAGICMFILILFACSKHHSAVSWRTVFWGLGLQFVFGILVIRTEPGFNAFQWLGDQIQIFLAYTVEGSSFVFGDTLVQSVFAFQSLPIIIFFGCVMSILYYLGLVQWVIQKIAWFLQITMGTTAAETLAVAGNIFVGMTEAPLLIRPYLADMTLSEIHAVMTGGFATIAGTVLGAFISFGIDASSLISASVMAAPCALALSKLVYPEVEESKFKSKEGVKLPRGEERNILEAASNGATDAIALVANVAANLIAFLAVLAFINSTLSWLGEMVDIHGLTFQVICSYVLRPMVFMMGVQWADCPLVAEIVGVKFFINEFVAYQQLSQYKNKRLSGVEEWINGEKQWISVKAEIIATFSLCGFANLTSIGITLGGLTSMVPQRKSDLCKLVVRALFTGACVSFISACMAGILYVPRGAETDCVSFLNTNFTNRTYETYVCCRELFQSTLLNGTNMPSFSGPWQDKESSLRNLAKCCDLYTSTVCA

Row | Compound | inhibition
20 | Nc1ncnc2c1nc(NCc1ccc(-c3ccccc3)cc1O)n2[C@@H]1O[C@H](CO)[C@@H](O)[C@H]1O | inactive
21 | CC(C)Oc1cc(CNc2nc3c(N)ncnc3n2[C@@H]2O[C@H](CO)[C@@H](O)[C@H]2O)ccc1-c1ccccc1 | inactive
22 | CCCOc1cc(CNc2nc3c(N)ncnc3n2[C@@H]2O[C@H](CO)[C@@H](O)[C@H]2O)ccc1-c1ccccc1 | inactive
23 | Nc1ncnc2c1nc(NCc1ccc(-c3ccccc3)c(O)c1)n2[C@@H]1O[C@H](CO)[C@@H](O)[C@H]1O | inactive
24 | Nc1ncnc2c1nc(NCc1ccc(-c3ccccc3)c(OCCO)c1)n2[C@@H]1O[C@H](CO)[C@@H](O)[C@H]1O | 49%
25 | COC(=O)COc1cc(CNc2nc3c(N)ncnc3n2[C@@H]2O[C@H](CO)[C@@H](O)[C@H]2O)ccc1-c1ccccc1 | inactive
26 | Nc1ncnc2c1nc(NCc1ccc(-c3ccncc3)cc1)n2[C@@H]1O[C@H](CO)[C@@H](O)[C@H]1O | inactive
27 | COc1cc(-c2ccccc2)ccc1CNc1nc2c(N)ncnc2n1[C@@H]1O[C@H](CO)[C@@H](O)[C@H]1O | inactive
28 | Nc1ncnc2c1nc(NCc1ccc(-c3ccccn3)cc1)n2[C@@H]1O[C@H](CO)[C@@H](O)[C@H]1O | inactive
29 | Nc1ncnc2c1nc(NCc1ccc(-c3cccnc3)cc1)n2[C@@H]1O[C@H](CO)[C@@H](O)[C@H]1O | 11%
30 | CCOc1cc(CNc2nc3c(N)ncnc3n2[C@@H]2O[C@H](CO)[C@@H](O)[C@H]2O)ccc1-c1ccccc1 | inactive
31 | Nc1ncnc2c1nc(NCc1ccc(-c3ccccc3)cc1)n2[C@@H]1O[C@H](CO)[C@@H](O)[C@H]1O | inactive
32 | COc1cc(CNc2nc3c(N)ncnc3n2[C@@H]2O[C@H](CO)[C@@H](O)[C@H]2O)ccc1-c1ccccc1 | inactive
33 | CC(C)Oc1cc(-c2ccccc2)ccc1CNc1nc2c(N)ncnc2n1[C@@H]1O[C@H](CO)[C@@H](O)[C@H]1O | inactive
34 | CCCOc1cc(-c2ccccc2)ccc1CNc1nc2c(N)ncnc2n1[C@@H]1O[C@H](CO)[C@@H](O)[C@H]1O | inactive
35 | CCOc1cc(-c2ccccc2)ccc1CNc1nc2c(N)ncnc2n1[C@@H]1O[C@H](CO)[C@@H](O)[C@H]1O | inactive
36 | NC(=O)COc1cc(CNc2nc3c(N)ncnc3n2[C@@H]2O[C@H](CO)[C@@H](O)[C@H]2O)ccc1-c1ccccc1 | < 5%

test system: not listed separately; assay: Solubility of compound in JP2 at pH 6.8 after 1 hr at 37 degC; assay type: physicochemical; conditions: JP2, pH 6.8
How it was run: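 Solubility measured in JP2, a 1:1 mix of pH 6.8 phosphate buffer and water, after incubation for 1 h at 37 °C.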

Row | Compound | solubility at 1 h [µg/mL]
37 | COc1cc(-c2ccccc2)ccc1CNc1nc2c(N)ncnc2n1[C@@H]1O[C@H](CO)[C@@H](O)[C@H]1O | 4 (≈ 8.36 µM)
38 | CCOc1cc(CNc2nc3c(N)ncnc3n2[C@@H]2O[C@H](CO)[C@@H](O)[C@H]2O)ccc1-c1ccccc1 | 121 (≈ 246 µM)
39 | Nc1ncnc2c1nc(NCc1ccc(-c3ccccc3)cc1)n2[C@@H]1O[C@H](CO)[C@@H](O)[C@H]1O | 3 (≈ 6.69 µM)
40 | COc1cc(CNc2nc3c(N)ncnc3n2[C@@H]2O[C@H](CO)[C@@H](O)[C@H]2O)ccc1-c1ccccc1 | 215 (≈ 449 µM)
41 | CCOc1cc(-c2ccccc2)ccc1CNc1nc2c(N)ncnc2n1[C@@H]1O[C@H](CO)[C@@H](O)[C@H]1O | 2 (≈ 4.06 µM)

biological target: T3, Sodium/nucleoside cotransporter 2 (Rattus norvegicus); assay: Inhibition of rat CNT2 expressed in African green monkey COS7 cells assessed as reduction of [14C]-inosine uptake at 1000 uM by liquid scintillation counting analysis; assay type: cell-based; conditions: COS-7
How it was run: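 rCNT2 cDNA in pCI-neo, transiently transfected into COS-7 cells and assayed 2 days later. Cells were pre-incubated twice for 10 min at 37 °C in Na+-free choline buffer, pH 7.4. Uptake of 10 µM [14C]/unlabeled inosine ran 30 min at 37 °C with 10 µM NBMPR. Na+-dependent uptake (Na+ minus choline buffer) was set as 100%, and percent inhibition was taken at 1000 µM.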

Row | Compound | inhibition [%]
42 | O=c1[nH]cnc2c1nc(NCc1ccc(-c3ccccc3)c(OCCCCO)c1)n2[C@@H]1O[C@H](CO)[C@@H](O)[C@H]1O | 18

biological target: T4, Sodium/nucleoside cotransporter 2 (Rattus norvegicus, UniProt Q62773); assay: Inhibition of rat CNT2 expressed in African green monkey COS7 cells assessed as reduction of [14C]-inosine uptake by liquid scintillation counting analysis; assay type: cell-based, COS-7; conditions: not given
T4 sequence (Q62773 whole entry): T3 sequence (whole entry)
How it was run: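 rCNT2 transiently expressed in COS-7 cells, used 2 days post-transfection. 10 µM [14C]inosine uptake at 37 °C for 30 min in the presence of 10 µM NBMPR. Uptake run with Na+ or with choline replacing Na+, pH 7.4; the Na+-dependent difference defined 100% transport. Scintillation read-out; IC50 by nonlinear regression, ≥3 independent runs.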

Row | Compound | IC50 [µM]
43 | O=c1[nH]cnc2c1nc(NCc1ccc(-c3ccccc3)c(OCCCCO)c1)n2[C@@H]1O[C@H](CO)[C@@H](O)[C@H]1O | > 1000
44 | Nc1ncnc2c1nc(NCc1ccc(-c3ccccc3)c(OCCO)c1)n2[C@@H]1O[C@H](CO)[C@@H](O)[C@H]1O | > 100
45 | Nc1ncnc2c1nc(NCc1ccc(-c3cccnc3)cc1)n2[C@@H]1O[C@H](CO)[C@@H](O)[C@H]1O | > 100
46 | Nc1ncnc2c1nc(NCc1ccc(-c3ccccc3)c(OCCCCCO)c1)n2[C@@H]1O[C@H](CO)[C@@H](O)[C@H]1O | 60
47 | Nc1ncnc2c1nc(NCc1ccc(-c3ccccc3)c(OCCCO)c1)n2[C@@H]1O[C@H](CO)[C@@H](O)[C@H]1O | 45.1
48 | NC(=O)COc1cc(CNc2nc3c(N)ncnc3n2[C@@H]2O[C@H](CO)[C@@H](O)[C@H]2O)ccc1-c1ccccc1 | > 100
